pIC50: −log10 of the molar value.
Experiments:
[1] = species on record: Mus musculus; test: (§1) Compound was tested for opioid agonist activity in the electrically stimulated mouse vas deferens(MVD); assay type: functional
In short: (§2)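 Electrically stimulated guinea pig ileal longitudinal muscle or mouse vas deferens, hydrochloride salts. Weak agonists tested at a single 1 μM concentration, reported as percent of maximal response (±SE). Full agonists run at four to six concentrations to give a concentration-response curve compared with a standard agonist in the same tissue. IC50 = agonist concentration giving half-maximal response; a negative value means enhanced twitch amplitude.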

[2] = biological target: Mu-type opioid receptor (Cavia porcellus) (UniProt P97266); test: Compound was tested for opioid antagonist activity in the electrically stimulated GPI preparation, against morphine (Opioid receptor mu 1); assay type: functional
In short: (§3)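 Antagonism in electrically stimulated smooth muscle, hydrochloride salts. Test ligand 100 nM preincubated for 15 min before the standard agonist: DADLE (δ) in mouse vas deferens, morphine (μ) and ethylketazocine (κ) in guinea pig ileal longitudinal muscle. IC50 ratio = agonist IC50 with test compound / control agonist IC50. Ke (nM) = [antagonist]/(IC50 ratio − 1).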

[3] = species on record: Cavia porcellus; test: (§4) Compound was tested for opioid agonist activity in the electrically stimulated guinea pig ileal longitudinal muscle(GPI); assay type: functional, Muscle tissue; in short: as §2
[4] = biological target: Delta-type opioid receptor (Mus musculus) (UniProt P32300); test: Inhibition of [D-Ala2,D-Leu5]-enkephalin (DADLE) activity in the electrically stimulated mouse vas deferens; in short: as §3
[5] = biological target: Kappa-type opioid receptor (Cavia porcellus) (UniProt P41144); test: Antagonist activity against electrically stimulated guinea pig ileum Opioid receptor kappa 1; assay type: functional, tissue-based; in short: as §3
[6] = species on record: Mus musculus; test: as §1; assay type: functional, organism-based; in short: as §2
[7] = species on record: Cavia porcellus; test: as §4; assay type: functional, organism-based; conditions: Muscle tissue; in short: as §2

Sequence of Mu-type opioid receptor (Cavia porcellus) (P97266 whole entry): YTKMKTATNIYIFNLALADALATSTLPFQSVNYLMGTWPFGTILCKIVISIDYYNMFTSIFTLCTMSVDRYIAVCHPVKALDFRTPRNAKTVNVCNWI
Sequence of Delta-type opioid receptor (Mus musculus) (P32300 whole entry): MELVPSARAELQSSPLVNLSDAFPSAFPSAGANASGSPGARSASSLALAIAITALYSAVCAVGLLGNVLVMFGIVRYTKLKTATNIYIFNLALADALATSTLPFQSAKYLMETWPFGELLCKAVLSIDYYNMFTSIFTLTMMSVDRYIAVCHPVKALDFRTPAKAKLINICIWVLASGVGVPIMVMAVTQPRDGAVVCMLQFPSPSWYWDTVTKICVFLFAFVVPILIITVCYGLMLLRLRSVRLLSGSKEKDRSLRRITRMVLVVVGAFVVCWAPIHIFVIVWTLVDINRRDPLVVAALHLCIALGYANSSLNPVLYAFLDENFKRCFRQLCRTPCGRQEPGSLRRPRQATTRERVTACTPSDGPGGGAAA
Sequence of Kappa-type opioid receptor (Cavia porcellus) (P41144 whole entry): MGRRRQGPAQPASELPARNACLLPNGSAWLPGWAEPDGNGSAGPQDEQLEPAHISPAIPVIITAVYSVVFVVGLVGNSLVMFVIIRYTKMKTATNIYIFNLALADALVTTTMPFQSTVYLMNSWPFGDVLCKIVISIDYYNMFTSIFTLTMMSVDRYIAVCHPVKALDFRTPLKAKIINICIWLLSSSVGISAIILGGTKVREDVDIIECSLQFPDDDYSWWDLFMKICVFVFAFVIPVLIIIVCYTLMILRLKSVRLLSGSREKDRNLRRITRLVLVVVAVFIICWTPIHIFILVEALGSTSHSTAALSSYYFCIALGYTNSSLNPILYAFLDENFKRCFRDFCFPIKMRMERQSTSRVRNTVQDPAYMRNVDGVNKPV

## CN1CC[C@]23c4c5ccc(O)c4O[C@H]2C(=O)C(c2ccccc2)(c2ccccc2)CC3[C@H]1C5 (some centres not stated)
[1]
  Max response: 5.4%
[2]
  IC50 ratio: 1.69
[3]
  Max response: 9.7%
[4]
  IC50 ratio: 2.34
[5]
  IC50 ratio: 1.01

## CC(=O)O[C@H]1[C@@H](c2ccccc2)CC2[C@H]3Cc4ccc(O)c5c4[C@@]2(CCN3C)[C@H]1O5 (some centres not stated)
[1]
  Max response: 34.3%
[2]
  IC50 ratio: 0.9
[3]
  Max response: 24%
[4]
  IC50 ratio: 1.02
[5]
  IC50 ratio: 1.08

## CN1CC[C@]23c4c5ccc(O)c4O[C@H]2[C@@H](O)[C@@H](c2cccc([N+](=O)[O-])c2)CC3[C@H]1C5 (some centres not stated)
[1]
  Max response: 56.1%
[2]
  IC50 ratio: 0.34
[3]
  Max response: 49.3%
[4]
  IC50 ratio: 0.99
[5]
  IC50 ratio: 1.05

## O=C1[C@@H](c2ccccc2)C[C@H]2[C@H]3Cc4ccc(O)c5c4[C@@]2(CCN3C2CC2)[C@H]1O5
[4]
  IC50 ratio: 17.6

## Oc1ccc2c3c1O[C@H]1[C@@H](O)[C@@H](c4ccccc4)CC4[C@@H](C2)N(C2CC2)CC[C@@]341 (some centres not stated)
[4]
  IC50 ratio: 3.03

## CN1CC[C@]23c4c5ccc(O)c4O[C@H]2[C@@H](O)[C@@H](c2ccccc2)CC3[C@H]1C5 (some centres not stated)
[6]
  pIC50: 6.75
[2]
  IC50 ratio: 1.85
[3]
  Max response: 23.2%
[5]
  IC50 ratio: 1.9

## CN1CC[C@]23c4c5ccc(O)c4O[C@H]2[C@@H](O)[C@@H](c2ccc(Br)cc2)CC3[C@H]1C5 (some centres not stated)
[1]
  Max response: 15.2%
[2]
  IC50 ratio: 1.2
[3]
  Max response: 10%
[4]
  IC50 ratio: 1.17
[5]
  IC50 ratio: 1.76

## CN1CC[C@]23c4c5ccc(O)c4O[C@H]2C(=O)[C@@H](c2ccccc2)C[C@H]3[C@H]1C5
[1]
  Max response: 29.2%
[2]
  IC50 ratio: 1.05
[3]
  Max response: 53.9%
[4]
  IC50 ratio: 0.97
[5]
  IC50 ratio: 0.75

## Oc1ccc2c3c1O[C@H]1c4[nH]c5ccccc5c4C[C@@]4(O)[C@@H](C2)N(CC2CC2)CC[C@]314 [NALTRINDOLE]
[1]
  Ke: 0.13 nM
[3]
  Ke: 29 nM

## CC(=O)O[C@H]1[C@@H](c2ccccc2)CC2[C@H]3Cc4ccc(O)c5c4[C@@]2(CCN3C2CC2)[C@H]1O5 (some centres not stated)
[7]
  pIC50: 6.93
[1]
  Max response: 21.1%
[4]
  IC50 ratio: 6.38

## O=[N+]([O-])c1cccc([C@H]2CC3[C@H]4Cc5ccc(O)c6c5[C@@]3(CCN4C3CC3)[C@@H](O6)[C@H]2O)c1 (some centres not stated)
[4]
  IC50 ratio: 4.17

From ChEMBL document CHEMBL1131607, “Synthesis of 7-arylmorphinans. Probing the "address" requirements for selectivity at opioid delta receptors” (J Med Chem, 1998)
